# Screening data (PubChem)
# An excerpt weighted towards active compounds, which were near 2.7% of everything screened.
# pPAFAH inh – pPAFAH (human) enzyme inhibition | hit rate 1.5% among 330,000 | recombinant pPAFAH, FP-rhodamine probe fluorescence polarization | Q13093 | inhibition, % at 3.39 µM | AID 463082;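 active = inhibition above the mean inhibition across the screen plus 3 SD, cut at about 25% in these data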;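 note: inhibitors block binding of the rhodamine activity-based probe so polarization drops; 0% = enzyme with DMSO and 100% = wells lacking pPAFAH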
# Target sequence (Q13093 whole entry, looked up): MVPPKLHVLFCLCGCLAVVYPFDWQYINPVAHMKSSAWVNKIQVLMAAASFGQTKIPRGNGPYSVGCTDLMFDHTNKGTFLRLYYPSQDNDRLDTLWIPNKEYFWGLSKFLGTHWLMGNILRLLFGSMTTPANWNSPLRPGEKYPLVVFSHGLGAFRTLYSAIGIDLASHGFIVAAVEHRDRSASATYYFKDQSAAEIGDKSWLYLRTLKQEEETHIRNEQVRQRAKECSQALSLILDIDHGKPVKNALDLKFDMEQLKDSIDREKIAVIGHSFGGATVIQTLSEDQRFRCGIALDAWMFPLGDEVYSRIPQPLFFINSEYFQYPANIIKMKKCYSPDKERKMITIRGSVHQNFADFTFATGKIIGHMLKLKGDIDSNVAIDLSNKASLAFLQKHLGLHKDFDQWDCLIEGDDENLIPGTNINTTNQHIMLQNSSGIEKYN
# PAFAH2 inh – inhibitors of human PAFAH2. Q99487. recombinant PAFAH2, FP-rhodamine activity probe, fluorescence polarization. inhibition, % at 3.39 µM. hit rate 0.99% among 340,000. AID 492956;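 active = inhibition above the mean over all tested compounds plus 3 SD, cut at about 30% in these data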;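 note: inhibitors block probe labeling of enzyme so polarization drops; 0% = enzyme with DMSO and 100% = wells lacking PAFAH2 protein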
# ASAP1 inh – inhibitors of human ASAP1 ArfGAP activity; Q9ULH1; ASAP1-stimulated ARF1 GTP hydrolysis, GDP FP detection; inhibition, % at 16.5 µM; hit rate 0.19% among 360,000; in the data active = inhibition above about 25%;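 note: 0% = vehicle with enzyme and substrate and 100% = no enzyme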
# PAFAH1B3 inh – blocks human PAF acetylhydrolase 1B catalytic subunit 3; hit rate 0.28% among 340,000; Q15102; recombinant PAFAH1B3, FP-rhodamine probe, fluorescence polarization; inhibition, % at 3.39 µM;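 active = inhibition above the screen-wide average of all tested compounds plus 3 SD, cut at about 25% in these data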;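 note: 0% = enzyme with DMSO only and 100% = wells lacking PAFAH1B3 protein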
# ARFGAP1 inhibitor – rat ARFGAP1 inhibition. Arfgap1-stimulated ARF1 GTP hydrolysis, GDP FP detection. inhibition, % at 16.5 µM. hit rate 0.26% among 360,000;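 active = inhibition above a per-plate limit, mean inhibition of low control wells plus 3 SD, cut at about 25% in these data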;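 note: 0% = DMSO wells with enzyme and 100% = wells lacking Arfgap1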
# Target sequence (Q62848 1-136 limits assumed): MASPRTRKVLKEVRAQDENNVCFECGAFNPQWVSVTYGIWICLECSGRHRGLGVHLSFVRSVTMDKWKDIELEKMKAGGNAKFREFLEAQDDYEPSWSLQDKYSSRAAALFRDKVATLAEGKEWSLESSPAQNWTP
#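 Assay system: Rat Arfgap1 GAP domain (His6, aa 1-136), purified enzyme | Buffer or medium: HEPES 25 mM pH 7.5, NaCl 150 mM, MgCl2, DTT | Schedule: GTP hydrolysis reaction 2 h at 25 °C | Signal: FP of antibody-bound GDP Alexa 633 tracer, ex 620/em 688 nm | Measure: Percent inhibition of Arfgap1-stimulated GTP hydrolysis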
# PAFAH1B2 FP inh – inhibitors of human PAFAH1B2; P68402; recombinant PAFAH1B2, FP-rhodamine activity probe, fluorescence polarization; inhibition, % at 3.39 µM; hit rate 1.2% among 340,000; AID 492953;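 active = inhibition above the mean of all tested compounds plus 3 SD, cut at about 24% in these data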;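 note: 0% = enzyme with DMSO and 100% = wells lacking PAFAH1B2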
# ASAP1 GAP conf – confirmation of human ASAP1 inhibitors; shares compounds with ASAP1 inh; ASAP1-stimulated Arf1 GTPase, GDP fluorescence polarization; inhibition, % at 16.5 µM; hit rate 37% among 620;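 active = mean inhibition over triplicates exceeds the hit threshold derived for the earlier primary screening run, cut at about 25% in these data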
# Active calls of the source: *; · = no result given.
SMILES,pPAFAH inh,PAFAH2 inh,ASAP1 inh,PAFAH1B3 inh,ARFGAP1 inhibitor,PAFAH1B2 FP inh,ASAP1 GAP conf
Nc1ccc2c(c1)C(=NO)c1cc([N+](=O)[O-])ccc1-2,·,-5,26*,-5,-5,-2,18
NC1=NC(=O)/C(=C/c2ccc(Br)cc2)S1,6,2,4,2,1,2,·
Clc1ccc(OCc2nn3c(-c4ccco4)nnc3s2)c(Cl)c1,3,-1,26*,-3,5,-4,37*
CCOC(=O)C1=CCN(S(=O)(=O)c2cccc(Cl)c2)C1c1ccc(Cl)cc1 (stereo not drawn),·,·,7,·,-4,·,·
Cc1ccc2nc(-c3ccccc3)cc(C(=O)N3CCN(S(=O)(=O)c4c(C)noc4C)CC3)c2c1,-6,2,13,5,-15,3,·
O=C(COC(=O)CNC(=O)c1ccccc1F)Nc1ccc2c(c1)OCCO2,5,0,3,2,-10,0,·
CCOC(=O)Cn1c(=O)oc2cc(S(=O)(=O)NCCCc3ccccc3)ccc21,4,3,9,7,3,10,·
COc1cc2sc3ccc(C#Cc4ccccn4)cc3c(=O)c2cc1OC,-9,-1,31*,1,12,-8,28*
CCOC(=O)CCCCCC(=O)Nc1ccc2c(c1)C(=O)N([C@H](C)CO)C[C@@H](C)[C@@H](CN(C)S(=O)(=O)c1ccc(C)cc1)OCCCC[C@H](C)O2,·,·,-2,·,1,·,·
COC(=O)c1cc2c(c3c4ccccc4n(S(=O)(=O)c4ccccc4)c13)C(=O)N(Cc1ccc(N(C)C)cc1)C2,·,·,-2,·,17,·,·
O=C(C(=NNc1ccccc1)c1ccccc1)c1ccccc1,·,10,-12,7,-1,-1,·
NS(=O)(=O)c1ccc(OCCCN2CCC(C(O)(c3ccccc3)c3ccccc3)CC2)cc1,·,·,2,·,2,·,·
COc1cnc(-c2ccccc2)nc1Oc1cccc(C)c1,1,-1,25*,5,15,-3,6
O=C(Nc1ccccn1)c1ccc(S(=O)(=O)N2CCCC2)cc1,7,4,-7,4,21,-1,·
COc1ccc(C(=O)Nc2cccc(-c3cc4ccccc4oc3=O)c2)cc1[N+](=O)[O-],8,-6,27*,-20,24,-11,72*
CN(C)S(=O)(=O)c1ccc(Cl)c(NC(=O)COC(=O)/C=C/c2ccc3ccccc3n2)c1,-1,-1,13,6,-14,-5,·
Cc1noc(C)c1NC(=O)N(C)C[C@H]1OCCCC[C@@H](C)Oc2ccc(NS(=O)(=O)c3ccccc3)cc2C(=O)N([C@H](C)CO)C[C@@H]1C,·,·,26*,·,6,·,0
CN=CC1=C(O)c2ccccc2C1=O,4,-2,-5,5,1,1,·
COc1ccc(C2=Nc3ccccc3NC(=O)C2N(CCc2ccccc2)C(=O)c2cccs2)cc1 (stereo not drawn),·,·,27*,·,7,·,-1
O=C(COC(=O)c1ccccn1)NC1CCCCC1,6,7,9,5,-9,-1,·
CON(C)C(=O)[C@H]1C[C@@H]2[C@H](C[C@@H](c3ccccc3)[C@H]1C)N(c1ccc(F)cc1)C(=O)N2CCCOc1ccccc1,·,·,0,·,12,·,·
CCOC(=O)C1=C(C(=O)OCC)C2N(Cc3ccc(C#N)cc3)c3ccccc3[C@@]23C[C@@H](C(=O)OC)N(S(=O)(=O)c2ccccc2)C3=N1 (stereo partly drawn),·,·,2,·,7,·,·
Cc1cc(C)cc(NS(=O)(=O)c2ccc3[nH]cc(C(=O)N4CCc5ccccc54)c(=O)c3c2)c1,21,-5,3,-6,5,-5,·
c1ccc(-c2cc(-c3nnc4n3N=C(c3ccc5ccccc5c3)CS4)[nH]n2)cc1,-3,-12,25*,-12,11,-2,11
CC1(C)SC(=S)N(/N=C/c2ccc(O)cc2)C1N(O)C(=O)Nc1ccc([N+](=O)[O-])cc1 (stereo not drawn),-8,-9,25*,20,0,6,15
SMILES,pPAFAH inh,PAFAH2 inh,ASAP1 inh,PAFAH1B3 inh,ARFGAP1 inhibitor,PAFAH1B2 FP inh,ASAP1 GAP conf
CC1(C(=O)NCc2ccccc2)CN(S(C)(=O)=O)CC(=O)N1Cc1ccco1 (stereo not drawn),·,·,-10,·,3,·,·
Cc1cc(C)c(C)c(S(=O)(=O)N2CCSCC2)c1C,-6,-1,25*,9,-2,3,5
CCN(CC(=O)NCc1ccc(Cl)cc1)C(=O)/C=C/c1ccc(C#N)cc1,3,-1,0,2,-1,1,·
CC(C)C1NC(=S)N(C2CCCCC2)C1=O (stereo not drawn),6,11,-3,4,-2,4,·
O=C(NCC1CCN(C(=O)C(=O)c2cc3ccccc3o2)CC1)c1ccc2c(c1)OCC2,·,·,0,·,9,·,·
COC(=O)CC#C[C@H](C)[C@@H](NS(=O)(=O)c1ccc(C)cc1)C1CCCCC1,·,·,1,·,16,·,·
Cn1c(=O)cc(SCC(=O)N2CCCC2)c2ccccc21,2,4,35*,2,2,-2,3
CC(C)n1c(-c2ccc(C(C)(C)C)cc2)n[nH]c1=S,8,-6,26*,-2,13,5,6
O=C1C(Cl)=C(NCCc2ccccc2)C(=O)c2ccccc21,·,30*,30*,40*,18,33*,6
CCN(CC)S(=O)(=O)N1CCC(C(=O)NCC2COc3ccccc3O2)CC1 (stereo not drawn),5,-2,·,4,·,4,·
O=C(COC(=O)c1ccccc1NC(=O)c1ccco1)NC1CC1,4,0,2,3,10,-4,·
Cc1ccc(NC(=O)C(OC(=O)c2ccc(O)cc2)c2ccccc2)cc1Cl (stereo not drawn),-14,-5,28*,0,10,0,-1
O=C1Nc2ccccc2C1Cc1ccccn1 (stereo not drawn),1,8,-6,2,5,5,·
CCN(CC)c1ccc(-c2sc(Nc3ccccc3)n[n+]2-c2ccc(F)cc2)cc1,4,0,-22,0,-5,-6,·
CC1=[N+](C)c2c(ccc3cccnc23)C1(C)C,·,-93,51*,-147,70*,-100,32*
Brc1ccc(N2O[C@H]3C=C[C@@H]2C3)nc1,·,·,3,·,-3,·,·
Cc1ccc(Cl)cc1Nc1nc(-c2sc(NC(=O)C(C)(C)C)nc2C)cs1,12,-11,25*,4,1,-8,10
O=C1C(=C(I)I)c2ccccc2-c2ccccc21,·,8,38*,13,-9,-4,-14
Cc1ccccc1NC1=C/C(=N\S(=O)(=O)c2cccs2)c2ccccc2C1=O,21,40*,25*,64*,18,25*,6
COc1ccc(Cl)c(-c2cc(C(=O)Nc3ccc(C)c(NS(C)(=O)=O)c3)[nH]n2)c1,·,·,26*,·,11,·,10
Nc1n[nH]c(N)c1N=Nc1ccc(Cl)cc1Cl,6,-2,29*,9,6,6,16
CCOc1ccc(Cc2nnc(SCC(=O)c3ccc(OC)cc3)o2)cc1,2,3,4,-8,-5,-1,·
COc1ccc(S(=O)(=O)N2CCCC2)c(Cl)c1Cl,2,0,25*,10,5,-1,0
